Assay outcomes deposited in PubChem by several laboratories.
Hits are enriched below; roughly 2.3% of the tested compounds scored in any of these assays.
LGR2 antag = inhibitors of bursicon-induced Drosophila LGR2 receptor cAMP signaling; HEK293 LGR2, CRE-luciferase, bursicon-stimulated, 4 h; inhibition, % at 9.99 µM; actives 0.35% (n = 380,000);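 active = drop in luminescence signal, shown as inhibition above about 50% in the replicate tests, limit read from the data, passing the limit was not always enough; inconclusive = probably only some replicates passing the limit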;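 also: agonist challenge used bursicon conditioned medium at about half maximal strength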
TROY signal inh = TROY signaling inhibition. inhibition, % at 10 µM. Q293 LMP1-TROYcd NF-kB luciferase reporter, 4 h. actives 0.98% (n = 360,000);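 active = compounds whose plate-normalised and pattern-corrected inhibition of the luciferase reporter signal at the single screening dose is 50% or more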
EWS-Fli inh = inhibitors of EWS/Fli oncoprotein transcriptional activity; AID 651661; inhibition, % at 12.6 µM; A673 NR0B1-luciferase reporter, viability-normalised; actives 0.67% (n = 350,000);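 active = mean inhibition of at least 50% after viability correction, with every replicate also passing that limit; inconclusive = mean reaches 50% but only one of two replicates passes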;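 also: firefly luciferase signal divided by Alamar Blue viability fluorescence both relative to DMSO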
FN deposit inh = fibronectin deposition inhibition. AH1F fibroblasts, Alexa488-fibronectin deposition fluorescence, overnight. inhibition, % at 12.6 µM. actives 0.086% (n = 350,000);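 active = mean inhibition across replicates of 30% or more, regardless of how many single replicates reach that level; inconclusive = mean under 30% yet at least half of replicates reach 30%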;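 also: positive control wells lacked labelled fibronectin entirely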
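test system = AH1F fibroblasts assembling fluorescent fibronectin matrix | quantity = 10000 AH1F cells per well | buffer or medium = DMEM plus 2% serum, read in PBS | doses = single dose, pinned | incubation = 1 h cell attachment, overnight exposure to compound and label | detection = fluorescence at 485 nm excitation, 525 nm emission | read-out basis = inhibition from reduced deposited-fibronectin fluorescence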
TWEAK-Fn14 inh = TWEAK-Fn14 signaling inhibition; actives 2% (n = 360,000); inhibition, % at 10 µM; TWEAK-stimulated Fn14 reporter cells, luciferase luminescence, 8 h; in the data active = inhibition above about 50%
XiGFP reactiv = reactivates the inactive X chromosome in mouse fibroblasts. XiGFP mouse fibroblasts, % GFP-positive cells imaging, 3 d; cells co-treated with 5-aza-dC sensitizer; scaled so ellipticine positive control = 100%. activation, % at 7.58 µM. actives 0.055% (n = 360,000);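 active = mean normalized replicate activation at least 10% and every replicate at or above 10%; inconclusive = only one of the two criteria met; inactive = mean below 10% and not all replicates reach 10%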;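 also: 0% = median of on-plate neutral control wells and 100% = ellipticine 6 µM median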
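assay system = SV40-immortalized XiGFP fibroblast cells, line 68-5-11 | buffer or medium = DMEM plus 5-aza-dC sensitizer | doses = single-point pinned compound dosing | times = 3-day compound exposure, then 15 min fixation at room temperature | benchmarks = positive control ellipticine, 6 µM final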
Active calls of the source: *; u = inconclusive; x = no result shown.

SMILES	LGR2 antag	TROY signal inh	EWS-Fli inh	FN deposit inh	TWEAK-Fn14 inh	XiGFP reactiv
C[C@@H]1CN([C@H](C)CO)C(=O)c2cc(C#Cc3ccccn3)cnc2O[C@@H]1CN(C)CC1CCCC1	-2.8	x	-7.8	-7.5	x	1.7
O=C(Nc1ccc(F)cc1)N1CC(=O)N2[C@@H](CO)[C@@H](c3ccc(Br)cc3)[C@@H]2C1	7.5	x	-7.2	x	x	0.1
Cc1noc(C)c1S(=O)(=O)Nc1ccc2c(c1)C(=O)N([C@@H](C)CO)C[C@@H](C)[C@H](CN(C)C(=O)C1CCCCC1)OCCCC[C@H](C)O2	9.5	x	3.6	x	x	0.8
O=C(C[C@@H]1C[C@H]2c3cc(NC(=O)Nc4ccccc4)ccc3O[C@H]2[C@H](CO)O1)NCc1cccc(F)c1	11.9	x	0.2	-8.4	x	0.0
COc1cc(C=C2C(=O)c3ccccc3C2=O)ccc1O	-6.6	2.7	13.0	4.7	4.5	0.5
COCC(=O)Nc1ccc2c(c1)C(=O)N(C)[C@H]1CC[C@@H](CC(=O)NC3CCCC3)O[C@@H]1CO2	2.6	x	2.2	-20.3	x	0.4
O=c1oc(Nc2ccc(F)cc2)nc2ccccc12	24.0	6.5	x	x	57.9*	x
C[C@@H]1CCCCO[C@H](CN(C)S(=O)(=O)c2cn(C)cn2)[C@@H](C)CN([C@@H](C)CO)C(=O)c2cc(NC(=O)Nc3ccccc3)ccc2O1	-3.8	x	x	1.8	x	0.2
CN(C)C(=O)[C@@H]1[C@@H](CO)[C@@H]2Cn3c(ccc(C4=CCCCC4)c3=O)[C@@H]2N1Cc1ccc2c(c1)OCO2	-11.9	x	-0.2	x	x	0.0
Cc1ccc(S(=O)(=O)N(C)C[C@@H]2Oc3ccc(NC(=O)Nc4ccc5c(c4)OCO5)cc3CC(=O)N([C@H](C)CO)C[C@@H]2C)cc1	0.7	x	56.1*	x	x	-0.6
C[C@H](CO)N1C[C@H](C)[C@@H](CN(C)Cc2ccc(Cl)c(Cl)c2)Oc2ccc(NC(=O)CCCCCC(=O)Nc3ccccc3N)cc2CC1=O	-1.2	x	u	x	x	-0.1
COc1ccccc1CNC(=O)C[C@H]1C[C@@H]2c3cc(NC(=O)C4CCOCC4)ccc3O[C@@H]2[C@H](CO)O1	-8.5	x	6.1	-10.9	x	0.2
CCc1ccc(-c2cc(C(=O)N/N=C/c3c[nH]c4ccccc34)[nH]n2)cc1	x	33.9	46.8	22.8	58.6*	-0.1
CCCC#Cc1cnc2c(c1)C(=O)N([C@H](C)CO)C[C@@H](C)[C@H](CN(C)C(=O)Nc1c(C)noc1C)O2	-2.9	x	-5.2	-14.6	x	-0.1
CCN(CC)c1ccc(/C=N/NC(=O)c2ccoc2C)cc1	x	42.4	7.9	-1.7	63.3*	0.0
Cc1noc(C)c1NC(=O)Nc1ccc2c(c1)CC(=O)N([C@H](C)CO)C[C@H](C)[C@@H](CN(C)C(=O)Nc1ccc(F)cc1)O2	-0.5	x	-10.6	x	x	-0.1
CC(C)Oc1ccccc1/C=N/Nc1ccccc1[N+](=O)[O-]	-8.2	82.3*	-13.7	-0.2	7.4	-0.1
CC(C)N(C(=O)COC(=O)c1ccccc1C(=O)c1ccc(Cl)c([N+](=O)[O-])c1)C(C)C	94.3*	74.2*	u	-18.0	35.4	-0.2
Cc1ccc2sc(NC(=O)CSc3nc(C)cc(C)c3C#N)nc2c1	x	-9.9	x	-6.2	0.9	x
O=C(N/N=C/c1cc([N+](=O)[O-])ccc1O)NC12CC3CC(CC(C3)C1)C2	x	85.1*	20.2	18.0	93.0*	0.4
CCc1ccc(NC(=O)c2cnn3c(C(F)F)cc(C)nc23)cc1	2.2	2.0	0.5	-9.7	-18.8	0.3
CN(C)C(=O)[C@H]1[C@H](CO)[C@H]2Cn3c(ccc(-c4cncnc4)c3=O)[C@H]2N1Cc1ccccc1F	-8.0	x	-2.3	x	x	0.1
O=S(=O)(Nc1c(S(=O)(=O)c2ccccc2)c2nc3ccccc3nc2n1C1CCCCC1)c1ccccc1	u	64.3*	3.3	-7.5	98.0*	-0.1
COc1ccc(OCCCCn2c(CO)nc3ccccc32)cc1	14.2	11.3	-1.9	-1.2	69.3*	0.3
COc1ccc(NC(=O)Nc2ccc3c(c2)[C@H]2C[C@H](CC(=O)NCc4ccccc4F)O[C@H](CO)[C@H]2O3)cc1	-2.2	x	2.7	-1.5	x	0.1
SMILES	LGR2 antag	TROY signal inh	EWS-Fli inh	FN deposit inh	TWEAK-Fn14 inh	XiGFP reactiv
Cc1cnc(NC(=O)c2ccc3c(c2)OCCO3)s1	96.3*	85.4*	76.7*	10.2	103.4*	0.4
COc1ccc(-c2csc(NC(=O)C3CC(=O)N(c4ccc5c(c4)OCCO5)C3)n2)cc1 (stereo unspecified)	23.5	55.5*	x	-5.4	84.7*	1.9
C[C@H]1CN([C@@H](C)CO)C(=O)Cc2cc(NS(=O)(=O)c3ccc(Cl)cc3)ccc2O[C@H]1CN(C)Cc1ccc(C(F)(F)F)cc1	0.5	x	-11.0	x	x	-1.0
O=C(N/N=C/c1ccc2cccc(OCc3ccccc3)c2n1)c1ccc(Br)cc1	x	14.3	x	-2.1	66.2*	x
CC(=O)Nc1cccc(-c2csc(Nc3ccccn3)n2)c1	x	2.4	x	-1.8	57.9*	x
O=C(Nc1ccc(NC(=O)C2CC2)cc1)c1ccco1	-8.1	-50.2	-86.6	-3.5	31.5	0.0
CC(C)CC#Cc1cnc2c(c1)C(=O)N([C@H](C)CO)C[C@H](C)[C@H](CN(C)Cc1cncnc1)O2	0.3	x	-2.6	-7.7	x	-0.6
O=C(NCC1COc2ccccc2O1)c1cc2ccccc2o1 (stereo unspecified)	x	x	x	x	81.2*	x
COc1ccc2c(c1)c(=O)oc1c(C)c(OCc3cc(C(=O)O)oc3C)ccc12	-34.7	22.7	10.2	-2.2	79.2*	0.1
COc1ccc(CN(C)C[C@@H]2OCCCC[C@@H](C)Oc3ccc(NC(=O)Nc4cccc5ccccc45)cc3C(=O)N([C@@H](C)CO)C[C@H]2C)cc1	13.2	x	64.1*	x	x	0.0
COc1ccc(C(=O)/C(=C/O)N=Nc2ccc(F)cc2)cc1	-18.8	2.8	-5.1	-3.9	-20.4	0.0
COC(=O)CSc1ncnc2c1cnn2Cc1ccccc1	x	8.1	x	x	3.7	x
C[C@@H]1CN([C@@H](C)CO)C(=O)c2cc(-c3ccccc3)cnc2O[C@@H]1CN(C)C(=O)Cc1ccccc1	3.7	x	-8.5	x	x	-0.7
Cc1cc(=O)oc2cc(OCC(=O)c3ccccc3)ccc12	0.9	-7.1	-22.4	6.9	-17.3	-0.1
CC(=O)Nc1cc(-c2cccc(C(=O)NCCN(C)C)c2)cn2c(-c3cccc(C(F)(F)F)c3)cnc12	-3.6	-17.8	55.1*	9.8	-313.9	0.6
C=C1C(=O)OC2CC1C(O)CC(C)=CCCC(C)=CC(O)CC2C (stereo unspecified)	x	37.2	4.4	x	92.2*	2.3
COc1cc(-c2noc(C)c2C#Cc2ccccn2)cc(OC)c1OC	-6.5	8.5	53.7*	11.5	-8.1	0.2
CCn1c(SCC(=O)N/N=C/c2ccc(C)o2)nnc1-c1ccc(C)cc1	3.6	-21.1	x	-8.5	60.9*	0.0
CC(=O)c1c(Nc2ccc3c(c2)OCCO3)oc(C)cc1=O	-78.3	38.7	-30.1	5.1	69.9*	0.2
C[C@H](CO)N1C[C@H](C)[C@H](CN(C)S(=O)(=O)c2ccc(F)cc2)Oc2ccc(NC(=O)Cc3ccccc3)cc2C1=O	-3.0	x	-6.8	1.5	x	0.0
O=c1nc(N/N=C/C=C/c2ccccc2)cn[nH]1	66.6*	41.2	21.7	-8.0	70.0*	-0.1
COc1ccc([N+](=O)[O-])cc1/C=N/NC(=O)Cc1ccccc1	x	8.4	1.9	4.0	-3.0	0.0
O=C(Nc1ccc(Cl)cc1)c1cc2c(cc1O)[nH]c1ccccc12	27.9	55.1*	15.2	15.6	81.7*	0.1
